# The list is not random: actives were taken first. Their share in the collection is about 2.6%.
# SR-BI uptake up – activators of SR-BI mediated DiI-HDL uptake, primary screen, ldlA[mSR-BI] CHO cells, DiI fluorescence. 3 h; 100 = double the neutral-control signal. activation, % at 12.5 µM. 320,000 tested, 0.096% active. AID 504775, 2011;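 active means mean replicate activation of at least 60% and every replicate at or above 60%; inconclusive means mean or all-replicate condition met, but not both; inactive means mean below 60% and not all replicates reaching 60%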;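 further: 0% = median plate neutral-control signal and 100% = twice that signal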
#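 Test system: SR-BI-overexpressing, LDLR-lacking CHO cells; Also added: labelled HDL, 10 µg/mL; Measured by: bottom-read cell fluorescence after medium removal, ex 550/em 595 nm; Timing: 3 h uptake period with compound, 37 °C; Buffer or medium: F12, 0.5% BSA, 25 mM HEPES; Doses: single compound concentration, delivered by pin transfer.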
# SR-BI DiI inh – inhibitors of SR-BI mediated HDL lipid uptake, primary screen, ldlA[mSR-BI] cells, fluorescence, single point; inhibition, % at 12.5 µM; AID 488896, 2010; 320,000 tested, 0.96% active; ldlA[mSR-BI] CHO cells, DiI-HDL uptake fluorescence, 3 h; Scavenger receptor class B member 1 (Mus musculus), Q61009;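 active means mean replicate inhibition of at least 70% and a set share of replicates each scoring 70 or more; inconclusive means meets just one of the two criteria; inactive means fails both criteria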;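 further: 0% = median of neutral control wells and 100% = median of positive control wells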
# Target sequence (Q61009 whole entry, looked up): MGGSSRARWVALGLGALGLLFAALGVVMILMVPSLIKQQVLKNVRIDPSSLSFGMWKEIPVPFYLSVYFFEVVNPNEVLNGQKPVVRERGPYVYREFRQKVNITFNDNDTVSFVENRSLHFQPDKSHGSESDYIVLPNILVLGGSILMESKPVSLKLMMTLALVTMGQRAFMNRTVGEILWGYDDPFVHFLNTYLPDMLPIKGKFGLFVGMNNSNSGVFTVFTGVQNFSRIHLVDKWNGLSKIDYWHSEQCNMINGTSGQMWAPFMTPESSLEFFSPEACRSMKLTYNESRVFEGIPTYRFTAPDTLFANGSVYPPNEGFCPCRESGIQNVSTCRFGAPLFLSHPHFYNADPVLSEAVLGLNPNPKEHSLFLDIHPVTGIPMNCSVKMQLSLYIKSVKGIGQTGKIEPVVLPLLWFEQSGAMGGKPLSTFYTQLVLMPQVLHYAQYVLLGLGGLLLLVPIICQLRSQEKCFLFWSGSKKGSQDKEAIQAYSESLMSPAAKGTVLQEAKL
# XiGFP reactiv – activators of inactive X chromosome reactivation, primary screen, imaging, XiGFP fibroblasts, GFP high-content imaging, set 2; XiGFP mouse fibroblasts, % GFP-positive cells imaging, 3 d; cells co-treated with 5-aza-dC sensitizer; scaled so ellipticine positive control = 100%; activation, % at 7.58 µM; 360,000 tested, 0.055% active; AID 743238, 2013;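 active means mean normalized replicate activation at least 10% and every replicate at or above 10%; inconclusive means only one of the two criteria met; inactive means mean below 10% and not all replicates reach 10%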;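 further: 0% = median of on-plate neutral control wells and 100% = ellipticine 6 µM median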
#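 Assay system: SV40-immortalized XiGFP fibroblast cells, line 68-5-11; buffer or medium: DMEM plus 5-aza-dC sensitizer; compound: one concentration, pinned; timing: compounds 3 days, fix/stain 15 min at room temperature; benchmarks: positive control ellipticine, 6 µM final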
# dFosB activator – activators of delta FosB homodimer, primary screen, biochemical, fluorescence polarization, TAMRA-CDK5 oligo, single point; Protein FosB (Mus musculus), P13346; 340,000 tested, 0.99% active; purified delta FosB; percent of positive-control signal above neutral wells; activation, % at 25 µM; AID 493131, 2011;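 active means mean activation above about 17%, with every replicate also reaching it, limit read from the data, passing the limit was not always enough; inconclusive means only one of the two conditions met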
# Ecoli rRNA inh – reduced GFP signal of wild-type E. coli, primary screen, bacterial rRNA inhibitor project, GFP/RFP fluorescence, OD600, single point. 350,000 tested, 1.6% active. GFP signal change (wild-type ribosome), % (concentration not given with the values). E. coli WT GFP vs humanized-ribosome RFP mutants, 24 h; stronger effect = lower value; DMSO median 0, no signal -100;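 active means significant combined selectivity score with lowered wild-type GFP, culture density cut under 30%, mutant RFP and density less affected; inactive means any of these conditions unmet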
# PvdQ inh – P. aeruginosa PvdQ acylase inhibitors, primary screen, biochemical, fluorescence, plate reader and imaging, single point. purified PvdQ acylase. inhibition, % at 10 µM. 340,000 tested, 0.063% active. AID 488965, 2010; in the data active means inhibition above about 30%, passing the limit was not always enough; inconclusive means no clear call, values can overlap the other calls;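 further: 0% = vehicle neutral wells and 100% = reference inhibitor wells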
# AID977621 – growth inhibition of wild-type GFP E. coli, dose response, H69 mutant RFP, cherry-pick | shares compounds with Ecoli rRNA inh | E. coli wild-type GFP strain growth, fluorescence, 24 h | activity change, negative = inhibition at 50 µM | 1,900 tested, under 10 active | AID 977621, 2014;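 active means Wild-type ribosome reporter drop at least double the humanized mutant ribosome reporter drop, growth loss under a set limit; inconclusive means no clear call, values can overlap the other calls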;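 further: wild-type GFP and H69 mutant RFP strains grown together 50/50 in each well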
# AID977628 – E. coli growth inhibition, wild-type GFP versus h24 humanized RFP strain, dose response, h24 mutant RFP vs wild-type GFP, cherry-pick. shares compounds with Ecoli rRNA inh. E. coli WT GFP strain growth, fluorescence, 24 h. activity change, negative = inhibition at 50 µM. 1,900 tested, under 10 active. AID 977628, 2014;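 active means compound lowering the normal-ribosome reporter at least twice as much as the humanized-ribosome reporter, growth loss under a set limit; inconclusive means no clear call, values can overlap the other calls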;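 further: wild-type GFP and h24 humanized RFP strains co-cultured 1 to 1 per well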
# * marks the source's active call; other numbers are inactive results; ? = inconclusive; / = no result given; ! = a repeat was not active.
SMILES,SR-BI uptake up,SR-BI DiI inh,XiGFP reactiv,dFosB activator,Ecoli rRNA inh,PvdQ inh,AID977621,AID977628
O=C(C[n+]1ccc(Cc2ccccc2)cc1)Nc1ccc([N+](=O)[O-])cc1Cl,4.9,-4.9,0.2,-6.6,-30.5*,-12.9,-6.45,-6.85
CN(Cc1c(F)cccc1Cl)C(=O)c1ccc(COc2ccccc2)cc1,-1.6,1.6,0.4,-12.8,-10.1,-6.2,/,/
COc1cccc(NC(=O)C(c2ccccc2)N2CCN(c3ccccn3)CC2)c1 (stereo not given),-4.1,4.1,0.3,-3.2,-19.1*,4.8,-5.86,-13.8
COc1cc[n+]([O-])cc1[N+](=O)[O-],16.7,-16.7,0.3,9.6,1.2*,-20.5,-14.3,-6.67
O=C1c2ccccc2C(=O)N1CCCc1c[nH]c2ccccc12,7.8,-7.8,-0.1,-15.5,/,-0.1,/,/
Cc1ccc(Cn2cc(CN3CC(N4CCCC4)CS3(=O)=O)nn2)cc1 (stereo not given),/,/,0.0,/,9.9,/,/,/
COc1ccc(N(C(=O)c2snc(C(N)=O)c2N)C(C(=O)NC2CCCCC2)c2ccc(C)o2)c(OC)c1 (stereo not given),/,/,0.0,-9.5,-9.3,-4.5,/,/
CN(Cc1ccccc1NS(=O)(=O)c1ccc(Cl)cc1)C1CCCCC1,-26.6,26.6,-0.1,-6.5,-29.2*,-13.3,-6.88,?
O=C(Nc1cccc(O)c1)c1cccc(S(=O)(=O)Nc2cccc(O)c2)c1,-3.0,3.0,0.0,-0.9,-16.1*,-8.8,-4.26,-3.23
Cc1cccc(NC(=O)CN(C)S(=O)(=O)c2cccs2)c1,-13.6,13.6,/,2.5,-27.0*,1.7,-15.4,?
C/C(=N\NC(=O)c1ccc(Cl)cc1)c1cccc(NC(=O)C(C)C)c1,-15.4,15.4,/,-10.2,/,-14.8,/,/
CC(=O)c1ccc(N2CCN(C(=O)C3CCN(S(=O)(=O)c4ccc5c(c4)CC(C)N5C(C)=O)CC3)CC2)cc1 (stereo not given),-4.8,4.8,0.0,-3.8,-19.0*,4.9,-13.7,/
O=C(c1ccc2c(c1)OCO2)C1CCCN(Cc2cn[nH]c2-c2ccccc2)C1 (stereo not given),5.2,-5.2,-0.1,-3.8,-1.4,-10.2,/,/
O=C(Nc1ccn(Cc2ccc(Cl)cc2)n1)c1ccccc1,-5.9,5.9,-0.1,0.9,-24.5*,6.3,-1.21,-9.67
CCOCC(=O)Nc1ccc(S(=O)(=O)N2CCOCC2)cc1,9.9,-9.9,/,-2.6,/,-10.1,/,/
COCC#Cc1ccc2c(c1)O[C@H](CN(C)C(=O)c1ccccc1)[C@@H](C)CN([C@H](C)CO)S2(=O)=O,/,/,0.1,/,-18.6*!,/,-7.62,-12.5
c1ccc2c(-c3nnc(SCc4cn5ccccc5n4)o3)c[nH]c2c1,8.2,-8.2,/,0.0,/,-14.8,/,/
O=C(N/N=C/c1ccco1)c1cc(C2CC2)nc2ccccc12,/,/,0.1,/,3.2,/,/,/
CCn1cc(Cl)c(C(=O)Nc2cccc(C(F)(F)F)c2)n1,4.9,-4.9,0.0,0.3,-23.2*,0.3,-15.6,/
COc1ccccc1CC(=O)NCc1csc(-c2cccs2)n1,/,/,0.1,/,-21.2*,/,-11.3,5.69
